# From ChEMBL document CHEMBL4229344 (Eur J Med Chem, 2018)
# Legend:
# [1] = target: Ephrin type-A receptor 6 (Homo sapiens) (UniProt Q9UF33); assay: Binding affinity to wild-type human partial length EPHA6 (Y700 to E1046 residues) expressed in bacterial expression system assessed as residual binding level at 1 uM by Kinomescan method relative to control
# How it was run: (§1)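 Kinome-wide competition binding screen against a panel of 468 purified kinases/mutants, with the test compound at a single concentration of 1 μM. Read-out is the relative binding activity of each kinase in the presence of compound.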
# [2] = target: Serine/threonine-protein kinase Nek4 (Homo sapiens) (UniProt P51957); assay: Binding affinity to wild-type human full length NEK4 (M1 to F841 residues) expressed in mammalian expression system assessed as residual binding level at 1 uM by Kinomescan method relative to control
# How it was run: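 Single-concentration KINOMEscan (DiscoverX) binding screen at 1 μM against a panel of 468 purified kinases and mutants. The read-out is binding relative to control.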
# [3] = target: Non-receptor tyrosine-protein kinase TYK2 (Homo sapiens) (UniProt P29597); assay: Binding affinity to wild-type human partial length TYK2 JH1 catalytic domain (V877 to C1187 residues) expressed in mammalian expression system assessed as residual binding level at 1 uM by Kinomescan method relative to control
# [4] = test system: Mast/stem cell growth factor receptor Kit (Homo sapiens), P10721 [D816V]; assay: Binding affinity to human partial length KIT D816V mutant (I571 to D952 residues) expressed in bacterial expression system assessed as residual binding level at 1 uM by Kinomescan method relative to control
# How it was run: (§2)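 Kinome-wide single-concentration binding screen (KINOMEscan) at 1 μM against a panel of 468 purified kinases and mutants. Read-out is relative binding of each kinase compared with control. Selectivity across the panel was summarised as an S(10) score.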
# [5] = test system: Receptor-type tyrosine-protein kinase FLT3 (Homo sapiens), P36888 [R834Q]; assay: Binding affinity to human partial length FLT3 R834Q mutant (V592 to Y969 residues) expressed in mammalian expression system assessed as residual binding level at 1 uM by Kinomescan method relative to control; how it was run: as §2
# [6] = target: Leucine-rich repeat serine/threonine-protein kinase 2 (Homo sapiens) (UniProt Q5S007); assay: Binding affinity to wild-type human partial length LRRK2 (H970 to E2527 residues) expressed in mammalian expression system assessed as residual binding level at 1 uM by Kinomescan method relative to control
# [7] = target: Serine/threonine-protein kinase pim-2 (Homo sapiens) (UniProt Q9P1W9); assay: Binding affinity to wild-type human partial length PIM2 (M1 to E291 residues) expressed in bacterial expression system assessed as residual binding level at 1 uM by Kinomescan method relative to control
# [8] = target: High affinity nerve growth factor receptor (Homo sapiens) (UniProt P04629); assay: Binding affinity to wild-type human partial length TRKA (G475 to G790 residues) expressed in mammalian expression system assessed as residual binding level at 1 uM by Kinomescan method relative to control
# [9] = target: T1, Platelet-derived growth factor receptor beta (Homo sapiens, UniProt P09619); assay: Binding affinity to wild-type human partial length PDGFRbeta (V582 to Y1009 residues) expressed in bacterial expression system assessed as residual binding level at 1 uM by Kinomescan method relative to control
# How it was run: (§3)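 KINOMEscan competition binding against a panel of 468 purified kinases/mutants, compound tested at 1 μM; readout is relative binding activity versus control.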
# [10] = target: Aurora kinase A (Homo sapiens) (UniProt O14965); assay: Binding affinity to wild-type human partial length AURKA (E122 to K401 residues) expressed in mammalian expression system assessed as residual binding level at 1 uM by Kinomescan method relative to control; how it was run: as §1
# [11] = target: Mitogen-activated protein kinase kinase kinase 7 (Homo sapiens) (UniProt O43318); assay: Binding affinity to wild-type human partial length TAK1 (M1 to Q303 residues) expressed in mammalian expression system assessed as residual binding level at 1 uM by Kinomescan method relative to control; how it was run: as §3
# [12] = target: Serine/threonine-protein kinase NIM1 (Homo sapiens) (UniProt Q8IY84); assay: Binding affinity to wild-type human partial length NIM1 (Q44 to N355 residues) expressed in mammalian expression system assessed as residual binding level at 1 uM by Kinomescan method relative to control
# [13] = target: Mitogen-activated protein kinase kinase kinase 12 (DLK/MAP3K12) (Homo sapiens) (UniProt Q12852); assay: Binding affinity to wild-type human full length DLK (M1 to P859 residues) expressed in mammalian expression system assessed as residual binding level at 1 uM by Kinomescan method relative to control
# [14] = target: Ribosomal protein S6 kinase beta-1 (Homo sapiens) (UniProt P23443); assay: Binding affinity to wild-type human partial length S6K1 (M1 to S421 residues) expressed in mammalian expression system assessed as residual binding level at 1 uM by Kinomescan method relative to control
# [15] = AUC (0 to infinity) in Sprague-Dawley rat at 1 mg/kg, iv; assay type: ADME, organism-based; design: dose 1 mg/kg, time infinity, route intravenous; settings: in vivo
# How it was run: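 Male Sprague-Dawley rats (6–8 weeks) fasted overnight, dosed IV or orally; compound dissolved in 5% DMSO/40% PEG400/55% saline (dosing solution 1 mg/mL). Blood (~0.2 mL) from jugular vein into heparin; IV sampling 1 min–8 h, oral 5 min–24 h. Plasma separated by centrifugation at 2–8 °C, stored at −80 °C until analysis.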
# [16] = target: Serine/threonine-protein kinase RIO3 (Homo sapiens) (UniProt O14730); assay: Binding affinity to wild-type human full length RIOK3 (M1 to E519 residues) expressed in bacterial expression system assessed as residual binding level at 1 uM by Kinomescan method relative to control
# How it was run: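 KINOMEscan competition binding against 468 purified kinases/mutants, test compound at 1 µM; residual binding relative to control.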
# [17] = target: T1, Platelet-derived growth factor receptor beta; assay: Inhibition of TEL-fused PDGFRbeta (unknown origin) expressed in mouse BA/F3 cells assessed as growth inhibition after 72 hrs by CellTiter-Glo or CCK-8 assay; assay type: cell-based
# How it was run: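 Parental BaF3 or IL-3-independent TEL-kinase BaF3 lines, made by retroviral infection and puromycin selection, grown in RPMI 1640 with 10% FBS. Cells seeded at 1–3 × 10^4 cells/mL with serial compound concentrations for 72 h. Viability read by CellTiter-Glo luminescence or CCK-8 absorbance at 450/655 nm and normalised to DMSO. GI50 obtained by triplicate testing with linear regression. Selectivity is the ratio of the two GI50 values.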
# [18] = target: Fibroblast growth factor receptor 4 (Homo sapiens) (UniProt P22455); assay: Binding affinity to wild-type human partial length FGFR4 (G402 to E713 residues) expressed in bacterial expression system assessed as residual binding level at 1 uM by Kinomescan method relative to control; how it was run: as §1
# [19] = target: Serine/threonine-protein kinase SIK3 (Homo sapiens) (UniProt Q9Y2K2); assay: Binding affinity to wild-type human partial length QSK (A90 to L395 residues) expressed in mammalian expression system assessed as residual binding level at 1 uM by Kinomescan method relative to control
# T1 sequence (P09619 whole entry, the tested form may be a part): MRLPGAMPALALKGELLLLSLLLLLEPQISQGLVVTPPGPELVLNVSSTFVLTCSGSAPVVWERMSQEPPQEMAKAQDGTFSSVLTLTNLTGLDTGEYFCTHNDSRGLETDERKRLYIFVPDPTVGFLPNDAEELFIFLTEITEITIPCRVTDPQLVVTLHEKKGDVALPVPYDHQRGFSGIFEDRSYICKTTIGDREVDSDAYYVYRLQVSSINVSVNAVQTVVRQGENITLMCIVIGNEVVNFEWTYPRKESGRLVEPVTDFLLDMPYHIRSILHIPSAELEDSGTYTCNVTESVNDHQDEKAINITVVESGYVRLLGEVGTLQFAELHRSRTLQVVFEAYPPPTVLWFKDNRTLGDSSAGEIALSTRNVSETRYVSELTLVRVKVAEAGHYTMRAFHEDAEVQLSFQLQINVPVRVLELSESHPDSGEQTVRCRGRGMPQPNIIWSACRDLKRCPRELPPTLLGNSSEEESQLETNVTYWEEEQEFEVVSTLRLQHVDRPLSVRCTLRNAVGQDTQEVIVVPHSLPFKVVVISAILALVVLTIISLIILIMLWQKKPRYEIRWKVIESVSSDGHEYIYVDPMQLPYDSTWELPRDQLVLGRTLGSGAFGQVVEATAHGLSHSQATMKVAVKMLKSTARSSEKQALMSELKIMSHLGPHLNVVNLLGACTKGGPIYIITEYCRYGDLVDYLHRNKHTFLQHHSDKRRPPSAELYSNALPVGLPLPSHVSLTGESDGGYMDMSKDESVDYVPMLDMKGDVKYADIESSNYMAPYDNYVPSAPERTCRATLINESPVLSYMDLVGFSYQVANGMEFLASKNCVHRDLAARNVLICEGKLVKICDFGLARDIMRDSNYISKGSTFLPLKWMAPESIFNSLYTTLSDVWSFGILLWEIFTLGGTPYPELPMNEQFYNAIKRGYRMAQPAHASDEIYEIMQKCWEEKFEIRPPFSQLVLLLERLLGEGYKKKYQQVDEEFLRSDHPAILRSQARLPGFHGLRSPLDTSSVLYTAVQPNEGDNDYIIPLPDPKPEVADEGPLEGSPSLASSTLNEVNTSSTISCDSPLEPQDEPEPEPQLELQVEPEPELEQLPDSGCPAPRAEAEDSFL
# Chain of High affinity nerve growth factor receptor (Homo sapiens) (P04629 33-796 limits assumed): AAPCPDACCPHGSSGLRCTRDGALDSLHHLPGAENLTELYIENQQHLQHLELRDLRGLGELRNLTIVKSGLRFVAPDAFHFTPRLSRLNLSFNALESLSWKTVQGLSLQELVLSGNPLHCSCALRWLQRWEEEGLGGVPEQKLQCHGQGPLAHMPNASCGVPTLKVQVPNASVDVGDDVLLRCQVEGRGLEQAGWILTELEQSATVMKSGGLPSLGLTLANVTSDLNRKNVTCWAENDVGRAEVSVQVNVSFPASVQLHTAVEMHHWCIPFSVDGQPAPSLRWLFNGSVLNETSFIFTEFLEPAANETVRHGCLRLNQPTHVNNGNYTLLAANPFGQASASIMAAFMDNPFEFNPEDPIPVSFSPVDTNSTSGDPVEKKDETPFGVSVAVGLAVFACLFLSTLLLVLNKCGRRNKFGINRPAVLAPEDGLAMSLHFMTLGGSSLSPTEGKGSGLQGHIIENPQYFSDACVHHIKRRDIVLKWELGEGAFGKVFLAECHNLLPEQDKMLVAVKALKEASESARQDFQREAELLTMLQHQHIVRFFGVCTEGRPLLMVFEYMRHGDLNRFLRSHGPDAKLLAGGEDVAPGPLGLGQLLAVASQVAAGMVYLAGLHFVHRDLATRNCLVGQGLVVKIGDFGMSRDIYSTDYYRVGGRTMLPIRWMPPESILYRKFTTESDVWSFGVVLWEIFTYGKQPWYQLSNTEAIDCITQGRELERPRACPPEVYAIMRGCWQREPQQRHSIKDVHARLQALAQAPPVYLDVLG
# Chain of Non-receptor tyrosine-protein kinase TYK2 (Homo sapiens) (P29597 whole entry, the tested form may be a part): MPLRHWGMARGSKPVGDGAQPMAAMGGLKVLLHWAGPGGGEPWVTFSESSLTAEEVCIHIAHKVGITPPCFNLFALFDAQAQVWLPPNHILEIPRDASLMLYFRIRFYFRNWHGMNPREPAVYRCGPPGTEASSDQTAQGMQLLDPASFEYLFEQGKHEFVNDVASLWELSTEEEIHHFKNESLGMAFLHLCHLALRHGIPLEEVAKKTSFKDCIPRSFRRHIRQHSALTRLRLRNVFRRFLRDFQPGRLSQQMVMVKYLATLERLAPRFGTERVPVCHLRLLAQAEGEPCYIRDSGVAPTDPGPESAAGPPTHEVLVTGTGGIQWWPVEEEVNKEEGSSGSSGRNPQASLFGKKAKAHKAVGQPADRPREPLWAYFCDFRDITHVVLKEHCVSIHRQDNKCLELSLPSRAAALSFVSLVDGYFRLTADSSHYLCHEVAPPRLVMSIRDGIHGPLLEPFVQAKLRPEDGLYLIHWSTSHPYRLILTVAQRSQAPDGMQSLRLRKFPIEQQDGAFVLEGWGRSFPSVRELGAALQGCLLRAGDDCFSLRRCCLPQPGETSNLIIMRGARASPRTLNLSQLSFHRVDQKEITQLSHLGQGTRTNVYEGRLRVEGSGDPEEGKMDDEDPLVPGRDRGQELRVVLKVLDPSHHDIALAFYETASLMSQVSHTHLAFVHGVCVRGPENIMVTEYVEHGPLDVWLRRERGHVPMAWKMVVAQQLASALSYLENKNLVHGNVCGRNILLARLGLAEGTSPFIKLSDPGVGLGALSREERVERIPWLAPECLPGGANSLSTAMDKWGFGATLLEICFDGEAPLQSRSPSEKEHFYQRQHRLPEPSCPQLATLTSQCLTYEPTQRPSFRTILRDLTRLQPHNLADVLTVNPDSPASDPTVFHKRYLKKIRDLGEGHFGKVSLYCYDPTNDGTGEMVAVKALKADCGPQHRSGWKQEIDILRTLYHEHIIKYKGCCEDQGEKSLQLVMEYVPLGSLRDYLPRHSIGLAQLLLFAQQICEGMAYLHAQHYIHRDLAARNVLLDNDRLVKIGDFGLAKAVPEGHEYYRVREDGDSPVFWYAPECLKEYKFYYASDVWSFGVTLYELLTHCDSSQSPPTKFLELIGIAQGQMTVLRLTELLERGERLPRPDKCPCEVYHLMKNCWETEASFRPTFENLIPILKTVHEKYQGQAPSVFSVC
# Chain of Ribosomal protein S6 kinase beta-1 (Homo sapiens) (P23443 whole entry, looked up, the tested form may be a part): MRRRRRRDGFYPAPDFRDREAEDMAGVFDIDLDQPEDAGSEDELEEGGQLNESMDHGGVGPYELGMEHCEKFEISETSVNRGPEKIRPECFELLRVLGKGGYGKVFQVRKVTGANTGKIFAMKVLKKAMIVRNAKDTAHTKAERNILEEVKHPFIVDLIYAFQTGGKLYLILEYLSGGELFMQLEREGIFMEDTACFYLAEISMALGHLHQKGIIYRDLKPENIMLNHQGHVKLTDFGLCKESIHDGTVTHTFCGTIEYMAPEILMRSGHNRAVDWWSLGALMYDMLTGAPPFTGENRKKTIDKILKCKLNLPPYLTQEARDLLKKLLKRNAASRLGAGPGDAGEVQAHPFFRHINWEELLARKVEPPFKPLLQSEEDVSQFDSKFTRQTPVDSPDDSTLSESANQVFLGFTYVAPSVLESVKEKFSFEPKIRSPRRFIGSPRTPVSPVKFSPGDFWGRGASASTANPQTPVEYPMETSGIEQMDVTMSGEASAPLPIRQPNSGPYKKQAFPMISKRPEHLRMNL
# Chain of Serine/threonine-protein kinase NIM1 (Homo sapiens) (Q8IY84 whole entry, the tested form may be a part): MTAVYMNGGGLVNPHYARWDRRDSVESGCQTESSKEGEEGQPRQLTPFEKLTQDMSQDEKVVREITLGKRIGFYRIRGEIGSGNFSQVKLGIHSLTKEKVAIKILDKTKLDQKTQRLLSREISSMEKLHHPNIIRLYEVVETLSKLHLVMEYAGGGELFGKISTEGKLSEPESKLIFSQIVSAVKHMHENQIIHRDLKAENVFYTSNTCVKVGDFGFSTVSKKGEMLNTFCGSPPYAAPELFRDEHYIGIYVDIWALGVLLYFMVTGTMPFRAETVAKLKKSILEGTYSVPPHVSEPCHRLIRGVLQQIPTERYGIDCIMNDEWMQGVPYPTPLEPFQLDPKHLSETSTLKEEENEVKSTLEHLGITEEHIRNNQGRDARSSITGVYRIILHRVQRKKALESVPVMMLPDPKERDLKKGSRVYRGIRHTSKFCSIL
# Chain of Serine/threonine-protein kinase RIO3 (Homo sapiens) (O14730 whole entry, the tested form may be a part): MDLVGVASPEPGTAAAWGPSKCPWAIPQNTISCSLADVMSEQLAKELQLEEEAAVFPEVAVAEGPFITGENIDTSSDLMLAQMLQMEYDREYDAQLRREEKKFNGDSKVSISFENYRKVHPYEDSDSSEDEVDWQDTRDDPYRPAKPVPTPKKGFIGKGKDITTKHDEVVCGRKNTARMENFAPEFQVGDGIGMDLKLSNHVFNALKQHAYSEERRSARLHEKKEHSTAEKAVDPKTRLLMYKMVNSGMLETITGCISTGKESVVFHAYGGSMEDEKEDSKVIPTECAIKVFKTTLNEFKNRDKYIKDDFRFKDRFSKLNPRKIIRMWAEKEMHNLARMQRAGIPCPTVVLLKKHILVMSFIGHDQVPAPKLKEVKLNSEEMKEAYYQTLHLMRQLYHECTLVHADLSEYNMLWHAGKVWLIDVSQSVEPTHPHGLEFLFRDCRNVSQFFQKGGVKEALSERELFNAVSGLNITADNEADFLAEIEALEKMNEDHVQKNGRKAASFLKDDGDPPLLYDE
# Chain of Serine/threonine-protein kinase pim-2 (Homo sapiens) (Q9P1W9 whole entry, looked up, the tested form may be a part): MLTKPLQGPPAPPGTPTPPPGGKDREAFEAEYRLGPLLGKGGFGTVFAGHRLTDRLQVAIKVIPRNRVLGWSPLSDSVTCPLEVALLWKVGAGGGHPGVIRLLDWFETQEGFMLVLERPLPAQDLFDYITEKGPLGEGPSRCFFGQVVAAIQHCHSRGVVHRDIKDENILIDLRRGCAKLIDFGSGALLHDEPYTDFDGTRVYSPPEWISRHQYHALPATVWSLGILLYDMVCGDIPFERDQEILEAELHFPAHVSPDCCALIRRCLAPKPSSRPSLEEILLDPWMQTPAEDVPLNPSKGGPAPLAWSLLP
smiles,measurement,setting,value
Cc1ccc(NC(=O)c2ccc(CN(CCN(C)C)C(=O)c3cccnc3)cc2)cc1Nc1nccc(-c2cccnc2)n1,Activity,[1],92%
same,Activity,[2],100%
same,Activity,[3],100%
same,Activity,[4],88%
same,Activity,[5],90%
same,Activity,[6],100%
same,Activity,[7],93%
same,Activity,[8],95%
same,Activity,[9],0.7%
same,Activity,[10],74%
same,Activity,[11],92%
same,Activity,[12],100%
same,Activity,[13],93%
same,Activity,[14],100%
same,AUC(0-inf),[15],541 ng·h/mL
same,Activity,[16],69%
same,GI50,[17],2.9 µM
same,Activity,[18],91%
same,Activity,[19],96%
